An excerpt weighted towards active compounds, which were near 1.2% of everything screened.
SR-BI HDL uptake = inhibitors of SR-BI mediated HDL lipid uptake, primary screen, ldlA[mSR-BI] cells, fluorescence, single point; Scavenger receptor class B member 1 (Mus musculus), Q61009; ldlA[mSR-BI] CHO cells, DiI-HDL uptake fluorescence, 3 h; inhibition, % at 12.5 µM; 0.96% of 320,000 active; AID 488896, 2010;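 active = mean replicate inhibition of at least 70% and a set share of replicates each scoring 70 or more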;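 note: 0% = median of neutral control wells and 100% = median of positive control wells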
Target sequence (Q61009 whole entry, looked up): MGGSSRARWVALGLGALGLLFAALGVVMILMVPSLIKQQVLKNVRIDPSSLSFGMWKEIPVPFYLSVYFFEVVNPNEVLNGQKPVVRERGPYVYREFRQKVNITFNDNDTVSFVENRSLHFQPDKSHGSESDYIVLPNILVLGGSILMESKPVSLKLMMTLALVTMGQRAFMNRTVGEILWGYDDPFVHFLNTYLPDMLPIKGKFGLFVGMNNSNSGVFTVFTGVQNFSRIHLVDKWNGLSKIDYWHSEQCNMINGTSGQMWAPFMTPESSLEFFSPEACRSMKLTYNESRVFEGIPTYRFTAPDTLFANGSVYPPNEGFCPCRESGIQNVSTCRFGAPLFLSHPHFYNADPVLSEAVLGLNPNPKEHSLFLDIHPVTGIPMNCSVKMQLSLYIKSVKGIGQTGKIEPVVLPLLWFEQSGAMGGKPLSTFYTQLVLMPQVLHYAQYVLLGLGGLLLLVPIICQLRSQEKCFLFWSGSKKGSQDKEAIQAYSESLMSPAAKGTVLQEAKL
FN deposit inh = inhibitors of fibronectin matrix deposition, primary screen, AH1F cells, Alexa488-fibronectin fluorescence, plate reader; AH1F fibroblasts, overnight; inhibition, % at 12.6 µM; 0.086% of 350,000 active;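 active = mean inhibition across replicates of 30% or more, regardless of how many single replicates reach that level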;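 note: positive control wells lacked labelled fibronectin entirely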
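test system = AH1F fibroblasts assembling fluorescent fibronectin matrix | quantity = 10000 AH1F cells per well | buffer or medium = DMEM plus 2% serum, read in PBS | doses = single dose, pinned | incubation = 1 h cell attachment, overnight exposure to compound and label | detection = fluorescence at 485 nm excitation, 525 nm emission | read-out basis = inhibition from reduced deposited-fibronectin fluorescence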
SR-BI DiI-HDL act = activators of SR-BI mediated DiI-HDL uptake, primary screen, ldlA[mSR-BI] CHO cells, DiI fluorescence. 3 h; 100 = double the neutral-control signal. activation, % at 12.5 µM. 0.096% of 320,000 active;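 active = mean replicate activation of at least 60% and every replicate at or above 60%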;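 note: 0% = median plate neutral-control signal and 100% = twice that signal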
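System: LDL receptor-deficient CHO ldlA cells overexpressing murine SR-BI | Timing: 3 h uptake period with compound, 37 °C | Medium: HEPES-buffered (25 mM, pH 7.4) F12 plus 0.5% BSA | Dosing: Single-point compound dose | Signal: Bottom-read fluorescence, 550/595 nm | Read-out: Retained DiI signal reflecting DiI-HDL uptake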
Efflux pump inh = inhibitors of Candida efflux pumps in yeast, primary screen, S. cerevisiae, Nile Red, multiplex. inhibition, % at 10 µM. 0.44% of 330,000 active. S. cerevisiae Candida pump triplex;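 active = plate passing quality check with inhibition over a set limit, or well fluorescence over plate mean plus 4 SD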;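 note: Nile Red retained in pooled yeast measured as flow cytometry median fluorescence; 0% = buffer negative control and 100% = Enniatin B positive control; higher means more Nile Red kept so more efflux inhibition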
CaV13 ICDI inh = Disruptors of the CACNA1D IQ motif to Ca2+-dependent inactivation inhibitor domain association, primary screening, Förster resonance energy transfer in intact living …. 0.098% of 340,000 active. HEK cells, CFP/YFP FRET ICDI-IQ, plate reader, 10 min; percent FRET-ratio fall versus neutral wells. AID 743397. inhibition, % at 12.3 µM;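 active = mean replicate inhibition of at least 30% and at least 1% of replicates passing that level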;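 note: 0% = median of the neutral control wells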
Cmpd fluor yeast = counter-screen for efflux pump inhibitors: compound fluorescence | shares compounds with Efflux pump inh | 4% of 1,700 active | fluorescence ratio to DMSO, % at 10 µM | AID 588517 | S. cerevisiae AD/pABC3, flow cytometry;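 active = fluorescence ratio to DMSO above its plate's cutoff, the plate mean ratio plus 5 SD, cut at about 210% in these data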;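 note: unstained yeast with no Nile Red so the signal is compound autofluorescence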
CaMdr1 efflux inh = inhibitors of Candida albicans Mdr1 efflux, confirmation, flow cytometry, singleplex, Cherry Pick1 set; 1% of 1,700 active; AID 588518, 2011; shares compounds with Efflux pump inh; inhibition, % at 10 µM; S. cerevisiae AD/CaMDR1, Nile Red efflux; in the data active = inhibition above about 26%;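 note: 0% = DMSO vehicle and 100% = reference inhibitor; higher means more Nile Red retained so more efflux inhibition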
CaCdr2 efflux inh = inhibitors of Candida albicans Cdr2 efflux pump, confirmation, S. cerevisiae AD/CaCDR2, flow cytometry, cherry pick 1, singleplex; shares compounds with Efflux pump inh; Nile Red retention; Nile Red retention ratio vs DMSO, % at 10 µM; 4% of 1,700 active; AID 588520, 2011; in the data active = Nile Red retention ratio vs DMSO above about 190%;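 note: higher ratio means more blocking of Cdr2 efflux of the dye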
Cdr1 pump inh = inhibitors of Candida albicans Cdr1 efflux pump, confirmation, S. cerevisiae AD/CaCDR1, flow cytometry, cherry pick 1, singleplex; shares compounds with Efflux pump inh; Nile Red efflux; inhibition, % at 10 µM; 1% of 1,700 active; AID 588522, 2011;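 active = inhibition above the screen-wide mean plus twice its standard deviation, cut at about 32% in these data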
* = called active by the depositor; · = not tested or not shown.

SMILES | SR-BI HDL uptake | FN deposit inh | SR-BI DiI-HDL act | Efflux pump inh | CaV13 ICDI inh | Cmpd fluor yeast | CaMdr1 efflux inh | CaCdr2 efflux inh | Cdr1 pump inh
C[C@H]1CN(C)C(=O)Cc2cc(N(C)C)ccc2O[C@@H]1CN(C)C(=O)OC(C)(C)C | · | -7.9 | · | · | · | · | · | · | ·
COCCNC(=O)C[C@@H]1CC[C@H]2[C@H](COc3ccc(NC(=O)C4CCCC4)cc3C(=O)N2C)O1 | · | 6.2 | · | · | · | · | · | · | ·
Clc1ccc(Cn2nc(-c3ccccc3)nc2-c2ccccc2)cc1 | -4.1 | 1.9 | 4.1 | 20.2* | -5.3 | 101.8 | -0.1 | 109.9 | 0.0
O=C(CSc1nc(-c2ccccc2)cc(C(F)(F)F)n1)NCc1ccco1 | 22.5 | · | -22.5 | -0.1 | -6.3 | · | · | · | ·
CC(C)NC(=O)N(C)C[C@@H]1Oc2cc(C#C[C@H](C)O)ccc2S(=O)(=O)N([C@H](C)CO)C[C@H]1C | · | 1.4 | · | · | · | · | · | · | ·
COc1ccc2noc3c2c1C(=O)c1ccccc1-3 | -1.6 | -2.7 | 1.6 | 0.9* | -76.9 | 194.4 | 0.8 | 197.1* | 0.2
CC1=C(/C=C/C(C)=C/C=C/C(C)=C\C(=O)O)C(C)(C)CCC1 | 1.9 | 0.0 | -1.9 | 0.0 | -5.1 | · | · | · | ·
COc1ccc(CNC(=O)COc2cc3c(c4oc(=O)cc(C)c24)CCC(C)(C)O3)cc1 | 40.4 | · | -40.4 | 0.0 | · | · | · | · | ·
Nc1ccc2nc(-c3cccc(-c4nc5ccc(N)cc5[nH]4)c3)[nH]c2c1 | 9.1 | -23.6 | -9.1 | 2.1* | -4.1 | 101.1 | -0.2 | 118.5 | 0.1
Cc1nnc(N/N=C/c2cc([N+](=O)[O-])c(N3CCC(C)CC3)cc2N2CCC(C)CC2)n1N | 52.7 | · | -52.7 | 7.2* | -7.4 | 107.2 | 0.0 | 107.2 | 0.0
COCC(=O)N1C[C@@H](C)[C@H](OC)CN(C)C(=O)c2ccc(NC(=O)c3ccc(OC)cc3)cc2OC[C@H]1C | · | 3.0 | · | · | · | · | · | · | ·
CCOc1ccc(CNC(=O)Cn2nc(C)c3c(C)n(-c4ccc(C)cc4)nc3c2=O)cc1 | 10.7 | 7.6 | -10.7 | 0.0 | -1.9 | 100.3 | -0.1 | 109.4 | 0.1
CO[C@H]1CN(C)C(=O)c2ccc(NC(=O)c3ccc(F)cc3)cc2OC[C@H](C)N(C)C[C@@H]1C | · | 0.2 | · | · | · | · | · | · | ·
Cc1cc(C)cc(NC(=S)NCc2ccc3[nH]c4c(c3c2)CCCC4)c1 | 28.4 | 6.1 | -28.4 | 0.2 | -6.7 | · | · | · | ·
O=C(C1CCCC1)N1CC2(C1)[C@H](c1ccccc1)[C@@H](CO)N2Cc1ccccc1F | · | 12.6 | · | · | · | · | · | · | ·
CCN1CCN(C2=CC3=CC(=C(C#N)C#N)CCC3CC2)CC1 (configuration not stated) | 13.3 | · | -13.3 | · | · | 139.9 | 0.6 | 203.4* | 0.0
COc1ccc(NC(=O)COc2ccc(/C=N/NC(=O)c3cccnc3)cc2OC)cc1 | 19.7 | · | -19.7 | 0.0 | -1.9 | · | · | · | ·
CC(C)CC(=O)NCC(C)NC(=O)CC(C)C (configuration not stated) | -73.3 | 2.3 | 73.3* | 0.0 | -4.2 | · | · | · | ·
COC(=O)c1c(NC(=O)c2c(-c3ccccc3Cl)noc2C)sc2c1CCC2 | 50.0 | 0.3 | -50.0 | 0.5 | -3.8 | · | · | · | ·
O=c1[nH]c(/C=C/c2ccccc2[N+](=O)[O-])nc2ccccc12 | -24.0 | -1.1 | 24.0 | 0.4 | -2.8 | · | · | · | ·
